Assay results gathered from unrelated publications.
Each line is one published result; the experiments were not run side by side.
Target: Membrane-associated tyrosine- and threonine-specific cdc2-inhibitory kinase (PKMYT1, Homo sapiens, UniProt Q99640)
One construct used (Q99640 1-499): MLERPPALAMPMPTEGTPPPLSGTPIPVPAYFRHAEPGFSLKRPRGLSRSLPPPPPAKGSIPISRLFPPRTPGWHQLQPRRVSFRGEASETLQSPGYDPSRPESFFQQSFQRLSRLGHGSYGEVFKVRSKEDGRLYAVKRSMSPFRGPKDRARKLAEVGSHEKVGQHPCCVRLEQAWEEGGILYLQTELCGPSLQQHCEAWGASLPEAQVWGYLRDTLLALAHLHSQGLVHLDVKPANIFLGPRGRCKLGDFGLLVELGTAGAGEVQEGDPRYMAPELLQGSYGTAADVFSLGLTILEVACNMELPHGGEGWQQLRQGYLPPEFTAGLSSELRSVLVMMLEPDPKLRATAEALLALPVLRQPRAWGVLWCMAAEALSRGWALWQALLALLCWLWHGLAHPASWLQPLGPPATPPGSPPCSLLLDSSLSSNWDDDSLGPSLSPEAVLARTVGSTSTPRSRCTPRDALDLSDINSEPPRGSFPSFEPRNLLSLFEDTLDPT

For O=C(c1ccc(Nc2ncc(Cl)c(-c3ccc(Cl)s3)n2)cc1)N1CCC(N2CCCC2)CC1, the remaining binding was 100% (binding, competition with immobilised ligand; 1 µM).
The remaining binding of Cn1nc(C(F)(F)F)cc1-c1cnc(N2CCc3cc(S(=O)(=O)Nc4c(F)cc(Cl)cc4F)cc(N4CCCC4=O)c32)nc1 is reported as 93% (cell-free assay, competition with immobilised ligand; 1 µM).
For F[C@@H]1CCN(c2nccc(-c3cnn4ncccc34)n2)C1, the remaining binding was 100% (binding; 1 µM).
O=C(Nc1ccc(Oc2ccc(F)cc2)cc1)N1CCc2ncccc2[C@H]1c1ccc(F)cc1 gave a remaining binding of 63% (cell-free assay, competition with immobilised ligand; 1 µM).
For O=C(NCC1CCOCC1)c1n[nH]cc1NC(=O)c1c(F)cccc1F, the remaining binding was 72% (binding, competition with immobilised ligand; 1 µM).
For CC1CCCN1c1nccc(-c2cnn3ncccc23)n1 (centres unmarked), the remaining binding was 97% (binding; 1 µM).
CC(=O)c1c(NS(C)(=O)=O)c2cc(-c3ccc(Cl)cc3)c(-c3ccc(Cl)cc3Cl)nc2n(C)c1=O gave a remaining binding of 99% (cell-free assay, competition with immobilised ligand; 1 µM).
CN(C)c1nccc(-c2cnc3ncccn23)n1 has a remaining binding of 88% (binding; 1 µM).
With CCC(=O)N[C@@H]1CC[C@H](C(=O)N(C)c2ccc(-c3nc4ccccc4o3)cc2)C1 the remaining binding was 100% (cell-free assay, competition with immobilised ligand; 1 µM).
For CCN1CCN(Cc2ccc(C(=O)Nc3ccc(C)c(Oc4ccc5c(c4)CC(=O)N5)c3)cc2C(F)(F)F)CC1, the remaining binding was 70% (binding, competition with immobilised ligand; 1 µM).
For FC(F)(F)Oc1cccc(-c2cnc3ccc(-c4ccncc4)nn23)c1, the remaining binding was 67% (cell-free assay, competition with immobilised ligand; 5 µM).
For COc1cc(-c2cn(C3CCc4ccccc4N(CC(F)(F)F)C3=O)nn2)ccc1-n1ccc(C)n1 (centres unmarked), the remaining binding was 100% (cell-free assay, competition with immobilised ligand; 1 µM).
O=C(NCCCN1CCOCC1)c1ccc(Nc2ncc(Cl)c(-c3ccc(Cl)s3)n2)cc1 gave a remaining binding of 100% (binding, competition with immobilised ligand; 1 µM).
Nc1ncc2c(n1)-c1c([nH]c3ccc(C#CC4CC4)cc13)CCCC2 has a remaining binding of 98% (binding, competition with immobilised ligand; 1 µM).
The remaining binding of N[C@@H]1CCN(c2nccc(-c3cnn4ncccc34)n2)C1 is reported as 100% (binding; 1 µM).
The remaining binding of CN1CCN(c2cnc3c(C4CCN(C(=O)c5ccc(OC(F)(F)F)cc5N)CC4)ncnc3c2)CC1 is reported as 100% (cell-free assay, competition with immobilised ligand; 1 µM).
Cc1cnn2ncc(-c3ccnc(N(C)C)n3)c2c1 has a remaining binding of 100% (binding; 1 µM).
COc1cnc(Nc2cccc(S(N)(=O)=O)c2)nc1N1CCN(c2ccccc2)CC1 has a remaining binding of 89% (binding, competition with immobilised ligand; 1 µM).
For CN(C)c1nccc(-c2cnn3ncccc23)n1, the remaining binding was 100% (binding; 1 µM).
O=C(c1ccc(Nc2nccc(-c3cc4ccccc4s3)n2)cc1)N1CCC(N2CCCC2)CC1 gave a remaining binding of 70% (binding, competition with immobilised ligand; 1 µM).
